Calls of active or inactive are those of the source. The calls are words filed in the database; no cut-off is given here.
Key:
[1] = tested on: U-87 MG; assay: Antitumor activity against human U87MG cells xenografted in BALB/c nude mouse assessed as tumor growth inhibition 50 mg/kg/day, ip administered for 14 days; format: functional, organism-based; conditions: U-87MG ATCC
Method in brief: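 5 x 10⁵ U-87 MG cells implanted subcutaneously in right flank of male BALB/c nude mice; at about 50 mm³, randomized to saline or ip 50 mg/kg/day, with temozolomide 50 mg/kg/day in the combination arm, for 14 days. Relative tumor volume = volume on day / day 0; TGI on day 14 = [1 − RTV treated/RTV control] x 100. Two-way ANOVA with Bonferroni.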

[2] = tested on: U-87 MG; assay: Induction of apoptosis in human U87MG cells xenografted in BALB/c nude mouse assessed as caspase-3 levels at 50 mg/kg, ip after 14 days by immunohistochemistry; format: functional, organism-based; conditions: U-87MG ATCC
Method in brief: (§1)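 Male BALB/c nude mice implanted subcutaneously with 5 x 10⁵ U-87 MG cells in the right flank. Treated IP at 50 mg/kg/day for 14 days, with saline controls, starting once tumors reached about 50 mm³. Tumors fixed in formaldehyde and cut at 3 µm. Citrate pH 6 antigen retrieval.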

[3] = tested on: U-87 MG; assay: Anti-angiogenic activity in tumor of human U87MG cells xenografted in nude BALB/c mouse assessed as reduction in number of blood vessels at 50 mg/kg, ip administered for 14 days by hematoxylin and eosin-staining based light microscopy; format: functional, organism-based; conditions: U-87MG ATCC
Method in brief: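 U-87 MG flank xenografts (5 x 10⁵ cells) in male nude mice; ip treatment daily from about 50 mm³ for 14 days, with temozolomide at 50 mg/kg/day in the co-treatment arm. Vessel density counted on HE-stained 3 µm sections by hot-spot method, mean of four fields per tumor at x200, avoiding gross haemorrhage. One-way ANOVA/Dunnett.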

[4] = tested on: U-87 MG; assay: Anti-angiogenic activity in tumor of human U87MG cells xenografted in nude BALB/c mouse assessed as reduction in CD31 staining at 50 mg/kg, ip administered for 14 days by immunohistochemistry; format: functional, organism-based; conditions: U-87MG ATCC
Method in brief: (§2)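 Male nude mice bearing subcutaneous right-flank xenografts of 5 x 10⁵ U-87 MG cells; dosing began at about 50 mm³ tumors, ip daily for 14 days. Tumors formalin-fixed, paraffin sections 3 µm; citrate pH 6 antigen retrieval at 95-98 °C; primary antibody overnight at 4 °C, HRP secondary, DAB. Positive area quantified by optical density at x200, 4 images per tumor; mean ± SEM, one-way ANOVA with Dunnett.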

[5] = tested on: U-87 MG; assay: In-vivo inhibition of cell proliferation in human U87MG cells xenografted in BALB/c nude mouse at 50 mg/kg, ip after 14 days by Ki-67b-staining based assay; format: functional, organism-based; conditions: U-87MG ATCC; method in brief: as §1
[6] = Toxicity in nude BALB/c mouse xenografted with human U87MG cells assessed as reduction in body weight at 50 mg/kg, […]; format: organism-based; set-up: scale not given: the % may be the effect or the level left; conditions: in vivo, ip, 120 h
[7] = tested on: U-87 MG; assay: Anti-angiogenic activity in tumor of human U87MG cells xenografted in nude BALB/c mouse assessed as reduction in VEGF staining at 50 mg/kg, ip administered for 14 days by immunohistochemistry; format: functional, organism-based; conditions: U-87MG ATCC; method in brief: as §2
[8] = target: T1, Thymidine phosphorylase (Homo sapiens, UniProt P19971); assay: Inhibition of recombinant human thymidine phosphorylase expressed in Escherichia coli Rosetta (DE3) cells using thymidine as substrate after 1 min by UV/visible spectrophotometry
T1 sequence (P19971 whole entry): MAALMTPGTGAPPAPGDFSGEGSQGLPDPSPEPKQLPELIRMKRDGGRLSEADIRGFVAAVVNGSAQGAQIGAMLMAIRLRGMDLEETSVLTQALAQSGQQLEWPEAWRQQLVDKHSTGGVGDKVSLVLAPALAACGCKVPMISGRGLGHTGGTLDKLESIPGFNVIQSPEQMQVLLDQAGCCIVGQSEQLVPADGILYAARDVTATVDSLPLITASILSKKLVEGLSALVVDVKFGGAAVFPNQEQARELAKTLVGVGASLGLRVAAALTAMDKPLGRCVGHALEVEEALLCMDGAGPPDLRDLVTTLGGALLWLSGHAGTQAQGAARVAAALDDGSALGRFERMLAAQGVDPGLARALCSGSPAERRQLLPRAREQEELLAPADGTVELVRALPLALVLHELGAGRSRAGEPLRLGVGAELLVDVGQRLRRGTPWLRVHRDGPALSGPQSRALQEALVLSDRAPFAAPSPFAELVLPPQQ

What does the source list for `Cn1nnc2c(C(N)=O)ncn2c1=O` [TEMOZOLOMIDE]?
TGI [1]: Active; Activity [2]: inactive; Activity [3]: inactive; Activity [4]: inactive; inhibition [5]: inactive; Activity [6]: < 20%; Activity [7]: inactive

With `O=c1[nH]c(CNCC(O)CO)c(Br)c(=O)[nH]1` (centres undefined) as the compound, how does the IC50 [8] read?
The IC50 was > 100 µM.

For `CCCN(CCC)Cc1[nH]c(=O)[nH]c(=O)c1I`, which IC50 [8] is on record?
Its IC50 is > 100 µM.

Reference: ChEMBL document CHEMBL4422632, “Design of Novel Inhibitors of Human Thymidine Phosphorylase: Synthesis, Enzyme Inhibition, in Vitro Toxicity, and Impact on Human Glioblastoma Cancer” (J Med Chem, 2019)
